# MC4R barr agon = human MC4R agonism via beta-arrestin. P32245. hit rate 0.98% among 360,000. activation, % at 8.9 µM. U2OS MC4R beta-arrestin complementation, luminescence; percent of melanotan II response, DMSO zero;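 active = activation above a per-plate cutoff, the mean activation of sample wells on that plate plus 3 SD, cut at about 8% in these data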
# Target sequence (P32245 whole entry, looked up): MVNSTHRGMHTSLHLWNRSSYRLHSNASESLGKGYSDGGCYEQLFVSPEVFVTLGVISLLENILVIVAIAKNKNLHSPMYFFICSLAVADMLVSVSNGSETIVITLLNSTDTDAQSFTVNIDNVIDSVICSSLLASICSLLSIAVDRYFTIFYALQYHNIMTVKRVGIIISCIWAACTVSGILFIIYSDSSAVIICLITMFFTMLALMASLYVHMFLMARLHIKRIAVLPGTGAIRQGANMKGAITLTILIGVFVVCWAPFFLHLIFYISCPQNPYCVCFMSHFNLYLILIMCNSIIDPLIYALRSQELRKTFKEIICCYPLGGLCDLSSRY
# B2AR ag = human beta-2 adrenergic receptor agonism by FAP; P07550; Am2.2-beta2AR cells, FAP receptor internalization, flow cytometry; response, % (concentration not given with the values); hit rate 0.43% among 340,000; AID 504454;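 active = response above a set limit, near 3 SD of response in nonfluorescent compounds, cut at about 42% in these data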
# m5-HT2A agonist = activates the mouse 5-HT2A serotonin receptor | P35363 | CHO-K1 mHTR2A beta-arrestin complementation, luminescence; percent of 30 µM serotonin response | activation, % at 7.6 µM | hit rate 0.66% among 360,000 | AID 624169;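 active = activation above a run cutoff, the mean activation of all tested compounds plus 3 SD, cut at about 14% in these data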;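 also: 0% = plate median of compound wells and 100% = 30 µM serotonin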
# Target sequence (P35363 whole entry, looked up): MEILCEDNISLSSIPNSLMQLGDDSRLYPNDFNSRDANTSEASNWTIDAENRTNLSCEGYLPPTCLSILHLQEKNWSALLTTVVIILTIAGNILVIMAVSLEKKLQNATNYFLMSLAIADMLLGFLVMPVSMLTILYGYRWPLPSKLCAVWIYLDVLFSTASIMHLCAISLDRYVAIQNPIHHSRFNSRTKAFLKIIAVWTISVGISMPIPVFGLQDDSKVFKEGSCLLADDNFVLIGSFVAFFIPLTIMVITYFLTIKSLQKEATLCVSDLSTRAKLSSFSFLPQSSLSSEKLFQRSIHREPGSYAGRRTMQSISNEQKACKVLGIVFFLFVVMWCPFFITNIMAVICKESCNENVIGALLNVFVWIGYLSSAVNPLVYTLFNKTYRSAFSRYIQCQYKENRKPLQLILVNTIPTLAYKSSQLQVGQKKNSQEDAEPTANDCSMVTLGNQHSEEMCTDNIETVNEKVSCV
# TAAR1 antag = antagonists of human TAAR1. Q96RJ0. CHO RD-HGA16 TAAR1, Fluo-8 calcium fluorescence, antagonist. inhibition, % at 3 µM. hit rate 1.5% among 360,000. AID 624466;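 active = inhibition above a per-plate cutoff, the mean inhibition of test compounds on that plate plus 3 SD, cut at about 49% in these data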;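 also: 0% = DMSO plus EC80 beta-PEA response and 100% = DMSO alone without agonist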
#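 Material: RD-HGA16 CHO cells with stable hTAAR1 and Gα16; Dosing: single nominal final test compound concentration of 3 µM; Schedule: seeding 17-24 h prior, 75-min 37 °C, 30-min RT dye loading; Detection: kinetic Fluo-8 calcium fluorescence measurement; Measure: % inhibition from peak post-agonist over basal fluorescence ratio; Benchmarks: vehicle and agonist controls.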
# MC4R antagonist = blocks human MC4R cAMP signaling; P32245; MC4R-expressing cells, MTII-stimulated cAMP, LANCE TR-FRET; inhibition, % at 6.5 µM; hit rate 0.48% among 360,000; AID 540295;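 active = inhibition above its plate's cutoff, the mean of tested wells on that plate plus 3 SD, cut at about 29% in these data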;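 also: 0% = Melanotan II alone and 100% = Melanotan II plus saturating MCL0020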
#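 material = U2OS cells stably expressing human melanocortin 4 receptor (MC4R) | also added = Melanotan II challenge | dosing = single nominal compound dose of 6.5 µM | detection = TR-FRET with Eu-cAMP and labeled anti-cAMP, 671 nm | replication = singlicate | timing = compound 30 min, challenge 1 h, detection 1 h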
# TAAR1 agonist = human TAAR1 agonism | activation, % at 3 µM | AID 624467 | hit rate 0.99% among 360,000 | CHO RD-HGA16 TAAR1, Fluo-8 calcium fluorescence; vehicle wells 0%, saturating PEA agonist 100% | Q96RJ0;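 active = activation above the mean activation of all test compounds in the run plus 3 SD, cut at about 38% in these data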
#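 Benchmarks: low control DMSO, high control PEA (EC100); System: CHO RD-HGA16 cells carrying human TAAR1 plus Gα16; Detection: Fluo-8 fluorescence, 5 s baseline then 140 s kinetic read; Schedule: 17-24 h plating, Fluo-8 75 min 37 °C, 30 min RT; Read-out basis: % activation from peak over basal fluorescence ratio, DMSO-to-PEA scaled.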
# MC4R barr conf = human MC4R beta-arrestin agonism confirmation; shares compounds with MC4R barr agon; U2OS MC4R beta-arrestin recruitment, luminescence; scaled DMSO 0%, Melanotan II 100%; hit rate 31% among 2,400; activation, % at 8.9 µM; AID 602192;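 active = mean activation across replicates above the hit cutoff set in the earlier primary screen, cut at about 8% in these data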
# MOR DOR agonist = activates mu-delta opioid heterodimer, MC4R agonist counter-screen | activation, % at 9.2 µM | shares compounds with MC4R barr agon | hit rate 5.8% among 2,400 | AID 602194 | U2OS PathHunter beta-arrestin, beta-gal luminescence; percent of deltorphin B response, DMSO zero;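 active = mean activation across replicates exceeds the hit threshold derived in the earlier primary screen, cut at about 18% in these data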;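 also: 100% = deltorphin B at 0.9 µM final and 0% = DMSO alone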
# MOR ag counter = OPRM1 agonism in mouse HTR2A counterscreen. U2OS OPRM1 beta-arrestin PathHunter, luminescence; DMSO 0%, DAMGO 9.3 µM 100%. activation, % at 9.3 µM. shares compounds with m5-HT2A agonist. hit rate 5.3% among 2,300. AID 624380;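 active = mean activation above the mean of DMSO-only wells plus 3 SD, cut at about 0.5% in these data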
# m5-HT2A ag conf = mouse HTR2A agonism confirmed. CHO-K1 PathHunter beta-arrestin recruitment, luminescence; DMSO 0%, 30 µM serotonin 100%. shares compounds with m5-HT2A agonist. hit rate 19% among 2,300. activation, % at 7.6 µM;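 active = mean activation across triplicates above the hit threshold derived in the original primary screen, cut at about 15% in these data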
# TAAR1 ag conf = confirmation of human TAAR1 agonists; shares compounds with TAAR1 agonist; activation, % at 3 µM; CHO RD-HGA16 TAAR1, Fluo-8 calcium fluorescence; scaled: DMSO 0%, maximal phenethylamine 100%; hit rate 82% among 2,400;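 active = activation above a cutoff set at the run's mean compound activation plus 3 SD, cut at about 39% in these data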
# Ga16 nonsel ag = nonselective agonism, TAAR1 counter-screen | shares compounds with TAAR1 agonist | CHO-Ga16 parental, Fluo-8 calcium fluorescence; normalized to maximal ATP response, DMSO zero | hit rate 50% among 2,400 | activation, % at 3 µM;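 active = activation above the run cutoff, the mean activation over all tested wells plus 3 SD, cut at about 12% in these data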;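 also: 0% = DMSO wells and 100% = maximal ATP response on the peak over basal ratio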
# TAAR1 desens = human TAAR1 agonist that also desensitizes the receptor; shares compounds with TAAR1 agonist; CHO RD-HGA16 hTAAR1, Fluo-8 calcium, beta-PEA response inhibition; inhibition, % at 3 µM; hit rate 46% among 2,400; AID 651951;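 active = inhibition above the run cutoff, the mean inhibition of all test compounds plus 3 SD, cut at about 49% in these data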;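 also: beta-PEA stimulus applied at its EC80; loss of beta-PEA calcium signal after compound pretreatment read as receptor desensitization; 0% = DMSO with beta-PEA at EC80 and 100% = DMSO alone without agonist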
# Ga16 antag count = nonselective Ga16 antagonism, counter-screen. shares compounds with TAAR1 agonist. CHO-Ga16 ATP-induced calcium, Fluo-8 fluorescence. inhibition, % at 3 µM. hit rate 39% among 2,400;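 active = inhibition above the plate's mean compound inhibition plus 3 SD, computed per plate, cut at about 22% in these data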;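 also: 0% = EC80 ATP with DMSO and 100% = DMSO wells without ATP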
# * hit, by the source's call; . = no result shown. Sampled rows, rich in hits. Any-hit rate of the full collection: about 4.3%.
SMILES,MC4R barr agon,B2AR ag,m5-HT2A agonist,TAAR1 antag,MC4R antagonist,TAAR1 agonist,MC4R barr conf,MOR DOR agonist,MOR ag counter,m5-HT2A ag conf,TAAR1 ag conf,Ga16 nonsel ag,TAAR1 desens,Ga16 antag count
C[C@H](CO)N1C[C@H](C)[C@@H](CN(C)Cc2ccncc2)Oc2ccc(NC(=O)CCCCCC(=O)Nc3ccccc3N)cc2C1=O,0,-8,1,6,4,1,.,.,.,.,.,.,.,.
CCCC(=O)OCC1CN(Cc2ccco2)S(=O)(=O)c2c(F)cccc2O1 (centres undefined),-1,-3,0,2,-3,0,.,.,.,.,.,.,.,.
COc1ccc(/C=N\NC(=O)c2cc(OCC(F)(F)F)ccc2OCC(F)(F)F)cc1,11*,-12,3,0,-1,6,6,7,.,.,.,.,.,.
CN(C(=O)c1cccc(NC(=O)Cc2ccc(NC(=O)C3CCN(C(=O)C4CCCCC4)CC3)cc2)c1)C1CC1,-1,-10,16*,-18,6,6,.,.,0.7*,5,.,.,.,.
COCCOc1cc(NCc2ccccc2)c2ncn(C(C)C)c2c1,-2,0,-2,-5,-2,12,.,.,.,.,.,.,.,.
COC(=O)[C@]12C[C@H](CC(=O)NCc3ccccc3)C(=O)N(Cc3ccccc3)C1=C[C@H](C(C)(C)C)O[C@@H]2C,.,.,.,-39,.,-1,.,.,.,.,.,.,.,.
CCC(C)c1ccc(NC(=S)NC2CCN(Cc3ccccc3)CC2)cc1 (centres undefined),15*,18,-6,1,13,58*,22*,14,.,.,45*,19*,39,27*
O=C(N/N=C/c1ccc(O)cc1)c1ccc(COc2cc(Cl)ccc2Cl)o1,26*,49*,3,76*,5,93*,40*,9,.,.,98*,69*,87*,59*
COc1ccc(-c2n[nH]c(C)c2-c2ccc(Cl)cc2)c(O)c1OC,7,23,22*,54*,6,19,.,.,0,7,.,.,.,.
CCN(CC)c1nc(-c2cccc(OC)c2O)nc2ccccc12,-1,3,-1,17,10,8,.,.,.,.,.,.,.,.
CCCC(=O)Nc1cccc(S(=O)(=O)N(C)c2ccccc2)c1,-1,0,-1,-4,16,1,.,.,.,.,.,.,.,.
O=C(Nc1ccccc1)C(O)C(O)C(=O)Nc1ccccc1 (centres undefined),2,21,24*,-12,3,1,.,.,-1,-3,.,.,.,.
Cc1cc(Cl)nc(Cl)c1C(=O)NCCc1ccccc1,-1,-9,4,.,13,.,.,.,.,.,.,2,.,8
Cc1nc(NCCc2ccc(S(N)(=O)=O)cc2)c2c(C)c(C)sc2n1,0,10,16*,21,-1,8,.,.,-1,-3,.,.,.,.
Cc1ccc(-c2cc(C(=O)NCc3cnn(C)c3C)c3cc(Br)ccc3n2)cc1,7,9,-2,44,7,7,.,.,.,.,.,.,.,.
S=C(Nc1ccc(N2CCOCC2)cc1)Nc1ccc2nc(-c3ccco3)c(-c3ccco3)nc2c1,1,-20,13,41,-4,13,.,.,.,.,.,.,.,.
Nc1[nH]c(C(=O)c2ccc(Br)cc2)c(-c2ccc(Cl)cc2)c1C(=O)NCCc1c[nH]c2ccccc12,.,.,.,-16,.,2,.,.,.,.,.,.,.,.
CCOC(=O)COc1ccc2nsnc2c1,-1,1,0,-4,13,1,.,.,.,.,.,.,.,.
Cc1cn(CC(=O)NCc2nc3ccccc3[nH]2)c(=O)[nH]c1=O,.,.,-2,-11,.,3,.,.,.,.,.,.,.,.
COc1ccc(-c2nc3cc(C)c(Br)c(C)n3c2Cc2ccsc2)cc1OC,.,.,-2,-30,.,6,.,.,.,.,.,.,.,.
CCCCCc1ccc(OCCCC[n+]2cccc(C)c2)c(CCCCC)c1,16*,3,-5,-2,11,60*,13*,6,.,.,76*,53*,52*,39*
NC(Cc1ccc(C(F)(F)F)cc1)c1csc(NC(=O)Nc2ccccc2)n1 (centres undefined),19*,.,-3,37,1,50*,19*,13,.,.,61*,40*,63*,53*
O=C(Nc1nc(-c2ccc([N+](=O)[O-])cc2)cs1)c1c(F)cccc1F,24*,0,1,23,15,7,1,4,.,.,.,.,.,.
Cc1cc(Cl)nc(-n2nc(C)cc2C)n1,0,1,16*,-10,10,0,.,.,-1,-3,.,.,.,.
CCCCC[C@@H](C)N1C[C@H](COCc2ccccc2)Oc2cc(N3CCC[C@@H]3COC)ccc2S1(=O)=O,.,.,-5,-11,.,1,.,.,.,.,.,.,.,.
CC(C)c1nc(SCC(=O)NCC2CCCO2)c2c(=O)n(C)c(=O)n(C)c2n1 (centres undefined),-3,-1,28*,-7,8,1,.,.,-1,-4,.,.,.,.
CC(C)CC(N)c1csc(Nc2ccc(C(F)(F)F)cn2)n1 (centres undefined),10*,.,0,25,-1,58*,26*,13,.,.,54*,22*,31,26*
COc1ccc(-c2csc(C(C)(O)c3ccc(F)c(F)c3)n2)cc1 (centres undefined),3,.,15*,19,0,0,.,.,0,-4,.,.,.,.
